Measurements as given in ChEMBL document CHEMBL2146467, “Generation and exploration of new classes of antitubercular agents: The optimization of oxazolines, oxazoles, thiazolines, thiazoles to imidazo[1,2-a]pyridines and isomeric 5,6-fused scaffolds” (Bioorg Med Chem, 2012).
Values after ≈ are worked out from the molar mass of the structure shown.

What was measured:
[1] = system: Mycobacterium tuberculosis; assay: Antimycobacterial activity against Mycobacterium tuberculosis H37Rv ATCC 27294 culture in GAS media after 7 days by microplate alamar blue assay; format: functional; settings: H37Rv ATCC 27294, 168 h
Outline: (§1)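 Replicating Mtb H37Rv. The MIC is the concentration that inhibits growth of 90% of organisms. Media by line: GAS is glycerol-alanine-salts. GAST is iron-deficient glycerol-alanine-salts with Tween 80. 7H12 is 7H9 broth base with BSA, casein hydrolysate, catalase and palmitic acid. Values are reported in μM.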

[2] = system: Mycobacterium tuberculosis; assay: Antimycobacterial activity against Mycobacterium tuberculosis H37Rv ATCC 27294 culture in GAST media after 7 days by microplate alamar blue assay; format: functional; settings: H37Rv ATCC 27294, 168 h; outline: as §1
[3] = Chemical stability in simulated gastric fluid assessed as compound remaining at 50 uM after 15 mins by LC/MS analysis; format: physicochemical; settings: read-out: Stability
[4] = Metabolic stability in Sprague-Dawley rat liver microsomes assessed as compound remaining at 20 uM after 15 mins by LC/MS analysis; format: ADME, Microsome; settings: read-out: Stability

Row | Structure (SMILES) | MIC90 [1] [µM] | MIC90 [2] [µM] | remaining at 0.25 h, 50 µM [3] [%] | remaining at 0.25 h, 20 µM [4] [%]
1 | CCOC(=O)c1c(-c2ccccc2)nc2ccc(Cl)cn12 | 63.1 (≈ 19 µg/mL) | > 128 |  | 
2 | CCOC(=O)c1c(-c2ccccc2)nc2ccccn12 | 86.5 (≈ 23 µg/mL) | 68.2 (≈ 18.2 µg/mL) |  | 
3 | O=C(OCc1ccccc1)[C@@H]1COC(c2ccc(F)c([N+](=O)[O-])c2)=N1 |  |  | 0.6 | 11.3
4 | O=C(OCc1ccccc1)[C@@H]1COC(c2ccccc2OCc2ccccc2)=N1 |  |  | 0.8 | 5.2
5 | O=C(OCc1ccccc1)c1coc(-c2ccccc2OCc2ccccc2)n1 |  |  | 2.9 | 3.5
6 | COc1ccc(-c2nc(C(=O)OCc3ccccc3)co2)cc1 |  |  | 2.1 | 11.8
7 | O=C(OCc1ccccc1)c1coc(-c2ccc(F)c([N+](=O)[O-])c2)n1 |  |  | 0.9 | 10.9
8 | O=C(OCc1ccccc1)c1coc(-c2ccccc2Cl)n1 |  |  | 1.1 | 7.9
9 | CCOC(=O)c1c(C)nc2cc(C)ccn12 | 65.1 (≈ 14.2 µg/mL) | 64.1 (≈ 14 µg/mL) |  | 
10 | CCOC(=O)c1c(-c2ccccc2)nc2cc(C)ccn12 | 55.1 (≈ 15.4 µg/mL) | 71.3 (≈ 20 µg/mL) |  | 
11 | CCOC(=O)c1c(C)nc2cc(C)cc(C)n12 | > 79.5 | > 72.9 |  | 
12 | CCOC(=O)c1nc(-c2ccccc2)sc1C(C)=O | 63 (≈ 17.3 µg/mL) | 124 (≈ 34.1 µg/mL) |  | 
13 | COc1ccccc1CNC(=O)c1c(C)nc2cc(C)ccn12 |  |  | 100 | 41.6
14 | COc1cccc(CNC(=O)c2c(C)nc3cc(C)ccn23)c1 |  |  | 100 | 94
15 | COc1ccc(CNC(=O)c2c(C)nc3cc(C)ccn23)cc1 |  |  | 100 | 33.6
16 | Cc1ccn2c(C(=O)NCc3ccc(Cl)cc3)c(C)nc2c1 |  |  | 94.3 | 80.7
17 | COc1ccc(C2=N[C@H](C(=O)NCc3ccc(OC)c(OC)c3)CO2)cc1 | > 128 | > 128 |  | 
18 | O=C(NC1CCCCC1)[C@@H]1COC(c2ccc(OC(F)(F)F)cc2)=N1 | 60 (≈ 21.4 µg/mL) | > 64 |  | 
19 | CCCCCCNC(=O)[C@@H]1COC(c2ccc(OC(F)(F)F)cc2)=N1 | 31 (≈ 11.1 µg/mL) | > 64 |  | 
20 | COc1ccc(CNC(=O)c2coc(-c3ccccc3)n2)cc1OC | 81 (≈ 27.4 µg/mL) | > 128 |  | 
21 | O=C(NC1CCCCC1)c1coc(-c2ccccc2)n1 | 14 (≈ 3.78 µg/mL) | 30 (≈ 8.11 µg/mL) |  | 
22 | CCCCCCNC(=O)c1coc(-c2ccccc2)n1 | 22 (≈ 5.99 µg/mL) | 18 (≈ 4.9 µg/mL) |  | 
23 | COc1ccc(CNC(=O)[C@@H]2CSC(c3ccccc3)=N2)cc1OC | 80 (≈ 28.5 µg/mL) | > 128 |  | 

Row | Structure (SMILES) | MIC90 [1] [µM] | MIC90 [2] [µM] | remaining at 0.25 h, 50 µM [3] [%] | remaining at 0.25 h, 20 µM [4] [%]
24 | O=C(NC1CCCCC1)[C@@H]1CSC(c2ccccc2)=N1 | 46 (≈ 13.3 µg/mL) | 56 (≈ 16.2 µg/mL) |  | 
25 | CCCCCCNC(=O)[C@@H]1CSC(c2ccccc2)=N1 | 23 (≈ 6.68 µg/mL) | 58 (≈ 16.8 µg/mL) |  | 
26 | COc1ccc(CNC(=O)c2csc(-c3ccccc3)n2)cc1OC | 58 (≈ 20.6 µg/mL) | 64 (≈ 22.7 µg/mL) |  | 
27 | CCc1ccccc1COC(=O)c1c(C)nc2cc(C)ccn12 |  |  | 100 | 37
28 | Cc1ccn2c(C(=O)NCc3ccccc3Cl)c(C)nc2c1 |  |  | 97.2 | 58.9
29 | CCC(=O)c1ccccc1OC(=O)c1coc(-c2ccccc2)n1 |  |  | 1.8 | 8.7
30 | Cc1cccc(OC(=O)c2coc(-c3ccccc3)n2)c1C |  |  | 2 | 4.9
31 | O=C(Oc1cccc2c1CCCC2)c1coc(-c2ccccc2)n1 |  |  | 1.8 | 14.5
32 | Cc1cc(C)c(OC(=O)c2coc(-c3ccccc3)n2)c(C)c1 |  |  | 1.4 | 22
33 | O=C(Oc1c(Cl)cc(Cl)cc1Cl)c1coc(-c2ccccc2)n1 |  |  | 1.3 | 15.5
34 | O=C(Oc1ccccc1N1CCOCC1)c1coc(-c2ccccc2)n1 |  |  | 0.7 | 5.4
35 | O=C(Oc1ccccc1N1CCCC1)c1coc(-c2ccccc2)n1 |  |  | 0.1 | 11.2
36 | CCC(C)c1ccccc1OC(=O)c1coc(-c2ccccc2)n1 (stereo not drawn) |  |  | 0.2 | 8.3
37 | O=C(Oc1ccc(Cl)cc1Cl)c1coc(-c2ccccc2)n1 |  |  | 0.8 | 17.3
38 | Cc1ccccc1OC(=O)c1coc(-c2ccccc2)n1 |  |  | 1.5 | 13.4
39 | CCCc1ccccc1OC(=O)c1coc(-c2ccccc2)n1 |  |  | 0.9 | 5.4
40 | CC(C)(C)c1cccc(C(C)(C)C)c1OC(=O)c1coc(-c2ccccc2)n1 |  |  | 1.3 | 5.3
41 | Cc1ccc(Cl)c(OC(=O)c2coc(-c3ccccc3)n2)c1 |  |  | 0.9 | 14
42 | CC(C)(C)c1ccccc1OC(=O)c1coc(-c2ccccc2)n1 |  |  | 0.7 | 6.9
43 | CCc1ccccc1OC(=O)c1coc(-c2ccccc2)n1 |  |  | 2.1 | 8.5
44 | O=C(Oc1ccccc1C(F)(F)F)c1coc(-c2ccccc2)n1 |  |  | 1.2 | 10.7
45 | Cc1ccc(COC(=O)c2coc(-c3ccccc3)n2)c(C)c1 |  |  | 1.4 | 16.9
46 | C[C@H](OC(=O)c1coc(-c2ccccc2)n1)c1ccccc1 |  |  | 5 | 5

Row | Structure (SMILES) | MIC90 [1] [µM] | MIC90 [2] [µM] | remaining at 0.25 h, 50 µM [3] [%] | remaining at 0.25 h, 20 µM [4] [%]
47 | Cc1cc(C)c(COC(=O)c2coc(-c3ccccc3)n2)c(C)c1 |  |  | 5.6 | 18.1
48 | Cc1ccccc1COC(=O)c1coc(-c2ccccc2)n1 |  |  | 3.1 | 10.9
49 | O=C(OCc1ccccc1C(F)(F)F)c1coc(-c2ccccc2)n1 |  |  | 0.8 | 7.8
50 | CCc1ccccc1COC(=O)c1coc(-c2ccccc2)n1 |  |  | 3.2 | 3.2
51 | CCCCCCCCOC(=O)c1coc(-c2ccccc2)n1 |  |  | 1.1 | 13.1
52 | O=C(OCC1CC1)c1coc(-c2ccccc2)n1 |  |  | 1.5 | 3.3
53 | O=C(OC1CCCCC1)c1coc(-c2ccccc2)n1 |  |  | 0.5 | 12.1
54 | O=C(Oc1cccc(C(F)(F)F)c1)c1coc(-c2ccccc2)n1 |  |  | 5.5 | 13
55 | O=C(Oc1ccccc1)c1coc(-c2ccccc2)n1 |  |  | 0.2 | 0.2
56 | CCOC(=O)c1c(C(F)(F)F)nc2ccccn12 | > 128 | > 128 |  | 
57 | CCOC(=O)c1cnc2cc(C)c(N)cn12 | > 128 | > 128 |  | 
58 | CCOC(=O)c1c(C)nc2c(C3CCCN3C)cccn12 (stereo not drawn) | > 64 | > 64 |  | 
59 | CCOC(=O)c1c(C)nc2ccc(Cl)cn12 | 93.5 (≈ 22.3 µg/mL) | > 101 |  | 
60 | CCOC(=O)c1coc(-c2ccccc2)n1 | 19.5 (≈ 4.24 µg/mL) | 7.5 (≈ 1.63 µg/mL) |  | 
61 | CCOC(=O)c1nc(-c2ccccc2)oc1C(F)(F)F | > 128 | > 128 |  | 
62 | CCOC(=O)c1nc(-c2ccccc2)oc1C | > 128 | 124 (≈ 28.7 µg/mL) |  | 
63 | CCOC(=O)c1csc(-c2ccc(C)cc2)n1 | 61 (≈ 15.1 µg/mL) | 79 (≈ 19.5 µg/mL) |  | 
64 | CCOC(=O)c1csc(-c2cccc(C(F)(F)F)c2)n1 | 59 (≈ 17.8 µg/mL) | 61 (≈ 18.4 µg/mL) |  | 
65 | CCOC(=O)c1csc(-c2cccc(Cl)c2Cl)n1 | 41 (≈ 12.4 µg/mL) | 39 (≈ 11.8 µg/mL) |  | 
66 | CCOC(=O)c1n[nH]c(-c2cccc(C)c2)c1N | > 128 | > 128 |  | 
67 | CCOC(=O)c1nn(Cc2ccccc2)cc1N | 126 (≈ 30.9 µg/mL) | > 128 |  | 
68 | CCOC(=O)c1cc(-c2ccc([N+](=O)[O-])cc2)[nH]n1 | > 128 | > 128 |  | 
69 | CCOC(=O)c1c(-c2ccccc2)nc2ccc(C)cn12 | 55.1 (≈ 15.4 µg/mL) | 41 (≈ 11.5 µg/mL) |  | 
